Source: ChEMBL document CHEMBL4043308 (J Med Chem, 2018)
The source made the active and inactive calls. No cut-off for these calls is given here.

Key:
Mus musculus [1] = experiment: Antifibrotic activity in BLM-induced C57BL/6 mouse pulmonary fibrosis model assessed as decrease in contiguous fibrotic walls at 30 mg/kg, ip qd administered 15 days starting 1 day prior to BLM installation by hematoxylin/eosin staining-based microscopic method; format: functional, organism-based
Method in brief: (§1)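 Bleomycin model: mice 8–10 weeks, 0.01 U orotracheal bleomycin on day 0, 30 mg/kg ip daily from day −1 to 14 (PBS/5% Tween 80 vehicle), killed day 15. Lungs were fixed in 10% neutral buffered formalin, paraffin-embedded, cut at 4 μm and H&E-stained. Sections were examined by light microscopy at ×100–×300.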

Mus musculus [2] = experiment: Antifibrotic activity in BLM-induced C57BL/6 mouse pulmonary fibrosis model assessed as decrease in total protein concentration in bronchoalveolar lavage fluid at 30 mg/kg, ip qd administered 15 days starting 1 day prior to BLM installation by Bradford protein assay relative to control; format: functional, organism-based
Method in brief: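 BALF total protein was measured after orotracheal bleomycin (0.01 U, day 0) and 30 mg/kg ip daily dosing from day −1 to 14. Lavage was done on day 15 with 3 × 1 mL saline, and the supernatant was stored at −80 °C. OD readings were converted to mg/mL using a BSA standard curve (0–2 mg/mL). Means ± SE, paired t test.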

Mus musculus [3] = experiment: Antifibrotic activity in BLM-induced C57BL/6 mouse pulmonary fibrosis model assessed as decrease in fibrotic lesions at 30 mg/kg, ip qd administered 15 days starting 1 day prior to BLM installation by hematoxylin/eosin staining-based microscopic method; format: functional, organism-based; method in brief: as §1
[4] = Plasma concentration in BLM-induced C57BL/6 mouse pulmonary fibrosis model at 30 mg/kg, ip qd administered 15 days starting 1 day prior to BLM installation measured 1 hr post last dose by LC-MS/MS method; format: ADME, organism-based
Method in brief: (§2)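 Bleomycin-challenged C57BL/6 mice received 30 mg/kg ip daily from day −1 to 14. Blood was taken 1, 3 and 6 h after the last dose into EDTA (pH 8, final 50 mM). It was centrifuged at 2000g for 20 min at 4 °C, and plasma was stored at −80 °C. Plasma drug levels were quantified by LC–MS/MS (ng/mL).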

Mus musculus [5] = experiment: Antifibrotic activity in BLM-induced C57BL/6 mouse pulmonary fibrosis model assessed as decrease in soluble collagen concentration in bronchoalveolar lavage fluid at 30 mg/kg, ip qd administered 15 days starting 1 day prior to BLM installation by Sirius Red assay; format: functional, organism-based
Method in brief: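 Day-15 BALF from bleomycin-challenged mice given ip drug at 30 mg/kg daily from day −1 to 14. BALF (100 μL) was diluted in 1 mL 0.5 M acetic acid, mixed with an equal volume of Sirius Red (120 μg/mL in 0.5 M acetic acid) and held 30 min at room temperature. After centrifugation, supernatant A540 was read against a rat-tail collagen I standard (0–500 μg/mL).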

Mus musculus [6] = experiment: Antifibrotic activity in BLM-induced C57BL/6 mouse pulmonary fibrosis model assessed as decrease in inflammatory cell influx in bronchoalveolar lavage fluid at 30 mg/kg, ip qd administered 15 days starting 1 day prior to BLM installation by trypan blue assay relative to control; format: functional; parameters: scale not given: the % may be the effect or the level left
Method in brief: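 Mice (C57BL/6, 8–10 weeks) had orotracheal bleomycin 0.01 U on day 0 and ip dosing at 30 mg/kg daily from day −1 to 14, n = 10. On day 15, lungs were lavaged 3 × 1 mL 0.9% NaCl. BALF was spun at 1200 rpm for 10 min, and pellet cells were counted with 0.4% trypan blue (×10^5 cells/mL). Means ± SE.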

Mus musculus [7] = experiment: Antifibrotic activity in BLM-induced C57BL/6 mouse pulmonary fibrosis model assessed as decrease in ATX activity in bronchoalveolar lavage fluid at 30 mg/kg, ip qd administered 15 days starting 1 day prior to BLM installation by TOOS activity assay; format: functional, organism-based
Method in brief: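 Male and female C57BL/6 mice (8–10 weeks) got 0.01 U bleomycin in 50 μL saline orotracheally on day 0. Dosing was 30 mg/kg ip once daily from day −1 to 14 in PBS/5% Tween 80 (n = 10). Lungs were lavaged three times with 1 mL saline on day 15. BALF lysoPLD activity was measured by TOOS assay (nmol/min/mL). Means ± SE.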

Mus musculus [8] = experiment: Antifibrotic activity in BLM-induced C57BL/6 mouse pulmonary fibrosis model assessed as improvement in lung architecture at 30 mg/kg, ip qd administered 15 days starting 1 day prior to BLM installation by hematoxylin/eosin staining-based microscopic method; format: functional, organism-based; method in brief: as §1
Plasma = experiment: Plasma concentration in BLM-induced C57BL/6 mouse pulmonary fibrosis model at 30 mg/kg, ip qd administered 15 days starting 1 day prior to BLM installation measured 3 to 6 hrs post last dose by LC-MS/MS method; format: ADME, organism-based; settings: in vivo; method in brief: as §2
Autotaxin [9] = target: T1, Autotaxin (Mus musculus, UniProt Q9R1E6); experiment: Inhibition of mouse ATX-beta using LPC 16:0 as substrate by Amplex Red PLD assay
Autotaxin [10] = target: T1, Autotaxin; experiment: Inhibition of recombinant mouse ATX expressed in HEK293 cells using LPC 17:0 as substrate after 30 mins by LC-MS/MS method
Rattus norvegicus = organism: Rattus norvegicus; experiment: animal or person; settings: Lewis, po, 4 h, read-out: INH
Autotaxin [11] = target: T1, Autotaxin; experiment: Inhibition of recombinant mouse ATX expressed in HEK293 cells using FS3 as substrate preincubated for 15 mins followed by substrate addition measured after 30 mins
Autotaxin [12] = target: T1, Autotaxin; experiment: Inhibition of mouse ATX-beta using LPC 18:0 as substrate by Amplex Red PLD assay

Row | IC50 (Autotaxin [9]) [µM] | SMILES | further results
1 |  | CCCC[C@@H](CCCC(=O)NO)NC(=O)CCCCC(=O)Nc1ccccc1 | Activity (Mus musculus [1]): Active; Activity (Mus musculus [2]): Active; Activity (Mus musculus [3]): Active; concentration at 1 h [4]: 70 ng/mL; Activity (Mus musculus [5]): Active; Activity (Mus musculus [6]): 50%; Activity (Mus musculus [7]): Active; Activity (Mus musculus [8]): Active; Cp (Plasma): 35 ng/mL
2 | > 5 | O=C(CC[C@H](NC(=O)CCCCC(=O)Nc1ccccc1)C(=O)NO)NO | 
3 | 4.5 | COC(=O)[C@H](CCC(=O)NO)NC(=O)CCCCC(=O)Nc1ccc(OC)cc1 | 
4 | > 5 | O=C(Cc1ccc(NC(=O)CCCCc2ccc(-c3ccccc3)cc2)cc1)NO | 
5 | > 5 | O=C(O)Cc1ccc(NC(=O)CCCCC(=O)Nc2ccccc2)cc1 | 
6 | 0.4 | COC(=O)[C@H](CCC(=O)NO)NC(=O)CCCCC(=O)Nc1ccccc1 | 
7 | > 5 | O=C(Cc1ccc(NC(=O)CCCCNC(=O)c2ccc(F)cc2)cc1)NO | 
8 | > 5 | CCOc1ccc(NC(=O)CCCCC(=O)N[C@@H](CCC(=O)NO)C(=O)OC)cc1 | 
9 | 0.05 | COC(=O)[C@H](CCCC(=O)NO)NC(=O)CCCCC(=O)Nc1ccccc1 | 
10 |  | O=C(CCN1CCN(C(=O)OCc2cc(Cl)cc(Cl)c2)CC1)c1ccc2[nH]c(=O)oc2c1 | IC50 (Autotaxin [10]): 0.0017 µM; inhibition in vivo at 30 mg/kg (Rattus norvegicus): > 95%; IC50 (Autotaxin [11]): 0.0028 µM
11 | > 5 | COC(=O)[C@H](CCC(=O)NO)NC(=O)CCCCNC(=O)c1ccccc1 | 
12 | > 5 | COC(=O)[C@H](CCCC(=O)NO)NC(=O)CCCCCCc1ccccc1 | 
13 | 0.7 | O=C(CCCCC(=O)Nc1ccc(B(O)O)cc1)Nc1ccccc1 | IC50 (Autotaxin [12]): 4 µM
14 | > 5 | CCCCCCCCc1ccc(C(=O)Nc2ccc(CC(=O)NO)cc2)cc1 | 
15 | > 5 | COC(=O)[C@H](CCC(=O)NO)NC(=O)CCCCC(=O)Nc1ccc(F)cc1 | 
16 |  | O=C(Cc1ccc(NC(=O)CCCCC(=O)Nc2ccccc2)cc1)NO | IC50 (Autotaxin [12]): 0.2 µM
17 | > 5 | CCCCCCCCCC(=O)Nc1ccc(CC(=O)NO)cc1 | 
18 | 3 | O=C(CCCCC(=O)Nc1ccc(CC(=O)C(F)(F)C(F)(F)F)cc1)Nc1ccccc1 | IC50 (Autotaxin [12]): 0.5 µM
